Experimental findings from ChEMBL document CHEMBL1144880, “Identification of phenylisoxazolines as novel and viable antibacterial agents active against Gram-positive pathogens” (J Med Chem, 2003) are described below.

A word on the ED50: it is the dose at which the effect has come halfway, by size or by number of responders. Higher therefore signals a need for a large dose.

Format in all cases: functional
For one experiment, the system named is Enterococcus faecalis. Nature of the experiment: In vitro minimum inhibitory concentration (MIC) against Enterococcus faecalis UC9217. The method, boiled down: (§1)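 MIC determined by standard broth microdilution, defined as the lowest drug concentration (µg/mL) inhibiting visible growth.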
The next experiment deals with Escherichia coli. Nature of the experiment: In vitro minimum inhibitory concentration (MIC) against Escherichia coli UC6674. The method, boiled down:
as §1

The subject of the next experiment is Haemophilus influenzae. Description: In vitro minimum inhibitory concentration (MIC) against Haemophilus influenzae UC30063. The procedure, abridged: as §1
A further experiment deals with Moraxella catarrhalis. Nature of the experiment: In vitro minimum inhibitory concentration (MIC) against Moraxella catarrhalis UC30610. The method, boiled down:
as §1

In a further experiment the test system is Mus musculus. Description: In Vivo effective dose required for antibacterial activity in a systemic mouse infection model (SMIM) upon peroral administration against Staphylococcus aureus UC9213. To be noted: po. The method, boiled down: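 Compound was given orally at 1 and 5 h after infection. Deaths were monitored for at least 6 days, and ED50 (dose curing 50% of mice) was calculated by probit analysis.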

Another experiment deals with Streptococcus pneumoniae. Nature of the experiment: In vitro minimum inhibitory concentration (MIC) against Streptococcus pneumoniae UC9912. The procedure, abridged:
as §1

Experiment [1] concerns Staphylococcus aureus. Nature of the experiment: In vitro minimum inhibitory concentration (MIC) against Staphylococcus aureus UC12673. The procedure, abridged:
as §1

Experiment [2] concerns Staphylococcus aureus. Description: In vitro minimum inhibitory concentration (MIC) against Staphylococcus aureus UC9213. The method, boiled down: as §1
Experiment [3] has as its system Staphylococcus epidermidis. Description: In vitro minimum inhibitory concentration (MIC) against Staphylococcus epidermidis UC12084. The procedure, abridged: as §1

Values after ≈ are worked out from the molar mass of the structure shown. Bounds are passed on as bounds.

For `C/C(S)=N/C[C@H]1CC(c2cc(F)c(N3CCOCC3)c(F)c2)=NO1`, the MIC is 1 µg/mL (≈ 2.81 µM) against Enterococcus faecalis; over 16 µg/mL with Escherichia coli; 16 µg/mL (≈ 45 µM) against Haemophilus influenzae; 2 µg/mL (≈ 5.63 µM) in the experiment with Moraxella catarrhalis; 0.25 µg/mL (≈ 0.703 µM) in the experiment on Streptococcus pneumoniae; 1 µg/mL (≈ 2.81 µM) against Staphylococcus aureus [1]. Also, the MIC against Staphylococcus aureus [2] was 1 µg/mL (≈ 2.81 µM); in experiment [3], 0.25 µg/mL (≈ 0.703 µM). This molecule also had an ED50 in the experiment on Mus musculus of over 20 mg/kg.

Turning to `CC(=O)NC[C@H]1CC(c2ccc(C3=CCN(C(=O)CO)CC3)cc2)=NO1`, the MIC in the experiment on Enterococcus faecalis was 4 µg/mL (≈ 11.2 µM); with Escherichia coli it was over 16 µg/mL; against Haemophilus influenzae it was over 16 µg/mL; with Moraxella catarrhalis, 8 µg/mL (≈ 22.4 µM); against Streptococcus pneumoniae, 0.5 µg/mL (≈ 1.4 µM); against Staphylococcus aureus [1] it was 2 µg/mL (≈ 5.6 µM). Besides, the MIC in the experiment on Staphylococcus aureus [2] was determined as 2 µg/mL (≈ 5.6 µM); in experiment [3], 1 µg/mL (≈ 2.8 µM). For the same molecule, the ED50 in the experiment with Mus musculus amounted to 6 mg/kg.

Consider `CC(=O)NC[C@H]1CC(c2cc(F)c(N3CCN(C(=O)CO)CC3)c(F)c2)=NO1`, for which the MIC with Enterococcus faecalis is 2 µg/mL (≈ 5.05 µM); against Escherichia coli, over 16 µg/mL; in the experiment on Haemophilus influenzae, 16 µg/mL (≈ 40.4 µM); in the experiment on Moraxella catarrhalis, 8 µg/mL (≈ 20.2 µM); against Streptococcus pneumoniae, 0.5 µg/mL (≈ 1.26 µM); in the experiment with Staphylococcus aureus [1], 1 µg/mL (≈ 2.52 µM). The MIC in the experiment on Staphylococcus aureus [2] came out at 2 µg/mL (≈ 5.05 µM); in experiment [3], 0.5 µg/mL (≈ 1.26 µM). In the experiment with Mus musculus, the median effective dose (ED50) amounted to 5 mg/kg.

For the molecule `CC(=O)NC[C@H]1CC(c2cc(F)c(N3CCOCC3)c(F)c2)=NO1`, the MIC was 4 µg/mL (≈ 11.8 µM) with Enterococcus faecalis; over 16 µg/mL with Escherichia coli; over 16 µg/mL with Haemophilus influenzae; 8 µg/mL (≈ 23.6 µM) against Moraxella catarrhalis; 1 µg/mL (≈ 2.95 µM) with Streptococcus pneumoniae; 4 µg/mL (≈ 11.8 µM) in the experiment with Staphylococcus aureus [1]. For the same molecule, the MIC against Staphylococcus aureus [2] was 4 µg/mL (≈ 11.8 µM); in experiment [3], 2 µg/mL (≈ 5.89 µM). The same molecule displayed an ED50 with Mus musculus of over 20 mg/kg.
